M5 ag = CHRM5 agonism in calcium assay | CHO-K1 hM5 cells, Fluo-8 calcium fluorescence; 0% DMSO wells, 100% maximal acetylcholine response | activation, % at 3 µM | 0.19% of 360,000 active | AID 624037;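 active = activation above the run's mean over test compounds plus 3 SD, cut at about 23% in these data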;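 note: signal is peak over basal fluorescence ratio across the kinetic read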
Target sequence (P08912 whole entry, looked up): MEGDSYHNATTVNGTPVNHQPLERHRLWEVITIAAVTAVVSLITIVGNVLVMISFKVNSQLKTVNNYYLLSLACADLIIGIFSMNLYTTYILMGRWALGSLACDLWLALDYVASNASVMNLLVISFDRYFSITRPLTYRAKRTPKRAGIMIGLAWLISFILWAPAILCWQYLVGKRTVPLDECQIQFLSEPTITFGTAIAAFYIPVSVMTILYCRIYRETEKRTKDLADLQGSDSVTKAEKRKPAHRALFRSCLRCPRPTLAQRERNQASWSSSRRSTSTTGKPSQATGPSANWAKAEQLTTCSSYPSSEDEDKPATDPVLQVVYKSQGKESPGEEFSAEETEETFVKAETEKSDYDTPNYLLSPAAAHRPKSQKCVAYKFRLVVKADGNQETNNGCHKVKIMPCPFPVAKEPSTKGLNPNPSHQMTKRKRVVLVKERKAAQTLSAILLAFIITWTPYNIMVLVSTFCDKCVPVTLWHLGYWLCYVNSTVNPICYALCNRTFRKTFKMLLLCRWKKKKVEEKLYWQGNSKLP
CHRM4 agonist = CHRM4 agonism in calcium assay; P08173; CHO-K1 hM4/Gqi5, Fluo-8 calcium fluorescence; vehicle 0%, full acetylcholine response 100%; activation, % at 3 µM; 0.14% of 360,000 active; AID 624127;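 active = activation above the run mean over all test wells plus 3 SD, cut at about 32% in these data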;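 note: peak over basal fluorescence ratio per well then scaled between controls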
M5 PAM = positive allosteric modulators of human muscarinic M5 receptor. 0.3% of 360,000 active. AID 624038. activation, % at 3 µM. P08912. CHO-K1 hM5, Fluo-8 calcium, ACh EC20 PAM; 0% = ACh EC20, 100% = ACh EC100;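 active = activation above the run cutoff, the mean activation of all test compounds plus 3 SD, cut at about 18% in these data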
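system = human M5 receptor in CHO-K1 cells | reagent = EC20 acetylcholine as agonist stimulus | compound dosing = single-point, 3 µM nominal | incubation = Fluo-8 loading 80 min at 37 °C plus 30 min room temperature | detection = Fluo-8 calcium dye fluorescence, kinetic read | benchmarks = low control EC20 acetylcholine (0%), high control EC100 acetylcholine (100%)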
M4 PAM = CHRM4 positive allosteric modulation | P08173 | activation, % at 3 µM | 0.4% of 360,000 active | CHO-K1 hM4/Gqi5, Fluo-8 calcium fluorescence, ACh EC20; 0% = ACh EC20, 100% = maximal ACh;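 active = activation above its plate's cutoff, the mean activation of sample wells plus 3 SD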
M4 antag = CHRM4 antagonism in calcium assay | P08173 | CHO-hM4 cells, ACh EC80, Fluo-8 calcium fluorescence | inhibition, % at 3 µM | 0.73% of 360,000 active;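 active = inhibition above its plate's cutoff, the mean inhibition of sample wells plus 3 SD, cut at about 27% in these data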
M5 antag = antagonists of human muscarinic M5 receptor (CHRM5); P08912; CHO-hM5 cells, Fluo-8 calcium fluorescence, ACh EC80; inhibition, % at 3 µM; 0.59% of 360,000 active;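 active = inhibition above a per-plate cutoff, the mean of that plate's test compounds plus 3 SD, cut at about 27% in these data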
A number is an active result; n = inactive. In the library only some 1.8% were active in any assay of this set; here they are far more common.

SMILES | M5 ag | CHRM4 agonist | M5 PAM | M4 PAM | M4 antag | M5 antag
CC(=O)CC(=O)Nc1ccn(-c2ccccc2)n1 | n | n | 20 | n | n | n
CCCNC(=O)c1cc2c(c(-c3cccc(-c4cc5ccccc5o4)c3)n1)[C@H](CCO)N(C(=O)NC(C)C)C2 | n | n | n | n | n | n
Cc1cccc2cc(-c3ccccc3)c(-c3ccccc3)c[n+]12 | n | n | n | n | 37.7 | n
Cn1c(CN2CCCCC2)nc2cc(NS(=O)(=O)c3ccc(Cl)cc3)ccc21 | n | 43 | n | n | n | n
CCCCCCCCCCOC(=O)Cn1c(COc2ccc(Cl)cc2)[n+](C)c2ccccc21 | n | n | n | n | n | n
c1ccc(COC(CN2CCCCCC2)CN2CCCCCC2)cc1 | n | n | n | n | n | n
C[C@@H](NC(=O)c1nc[nH]c1C(=O)OCc1ccccc1)c1ccccc1 | n | n | n | n | n | n
CCOC(=O)C(NC(=O)c1ccc(OC)cc1)(OCC1(CC)COC1)C(F)(F)F (centres undefined) | n | n | n | 17.9 | n | n
Cc1ccc(/C=N/NC(=O)NC2CCCCC2)o1 | n | n | n | n | n | n
COc1cc([N+](=O)[O-])ccc1NC(=S)NNC(=O)CCC(=O)Nc1ccccc1Cl | n | n | n | n | n | n
Cc1nc(N)c(C#N)c(-c2cccnc2)c1C | n | n | 26 | n | n | n
CCn1c(SCC(=O)Nc2cc(Cl)ccc2OC)nnc1C1CC1 | n | n | n | n | n | n
NC(=S)NNc1ccnc2cc(Cl)ccc12 | n | n | n | n | n | n
Cn1c(CNC(=O)C2CCCCC2)cc2cc(Cl)ccc21 | n | n | n | 17 | n | n
CNC(=S)NC1CC2CCCC(C1)N2Cc1ccc(C)cc1 (centres undefined) | n | n | 27.8 | n | n | n
CCn1nc(C(=O)O)c(=O)c2cc3c(cc21)OCO3 | n | n | n | n | 34.3 | n
C[C@H]1CN([C@@H](C)CO)C(=O)CCCn2nncc2CO[C@H]1CN(C)S(=O)(=O)c1ccc2c(c1)OCCCO2 | n | n | n | n | n | n
CCCCSc1nc2ccc(Nc3nc(N4CCOCC4)nc(N4CCOCC4)n3)cc2s1 | n | n | n | 24 | n | n
CCNC(=S)NC1CC2CCCC(C1)N2Cc1ccc(C)cc1 (centres undefined) | n | n | n | n | n | n
CCN(CC)c1ccc(C=NNc2ccc([N+](=O)[O-])cn2)cc1 | 35.3 | n | n | n | n | 36.9
CC(=O)N1CCN(c2nc3ccc(Br)cc3s2)CC1 | n | n | n | n | n | n
COc1ccc(-c2cccc(NC(=O)c3cccs3)c2)nn1 | n | n | n | n | n | n
CN1C(=O)C(C)(C)c2cc(S(=O)(=O)NCc3ccc(C(=O)NCc4ccco4)cc3)ccc21 | n | n | n | n | n | n
CN(Cc1ccccc1)C(=O)c1ccc(NC(=O)C2CCN(C(=O)OC(C)(C)C)CC2)cc1 | n | n | n | n | n | n
CC(C)C[C@H](NC(=O)OC(C)(C)C)C(=O)N1CCC(C(=O)N[C@@H](Cc2c[nH]c3ccccc23)C(=O)O)CC1 | n | n | n | n | n | n
SMILES | M5 ag | CHRM4 agonist | M5 PAM | M4 PAM | M4 antag | M5 antag
CC(C)(C)OC(=O)C[C@@H]1C/C=C\C[C@H](CC(=O)N(CCO)Cc2ccccc2)C(=O)N[C@@H](Cc2c[nH]c3ccccc23)COC1=O | n | n | n | n | n | n
CN(C)CCCN(C(=O)CCc1ccccc1)c1nc2ccc(F)cc2s1 | n | n | n | n | n | n
COc1ccc(C)cc1S(=O)(=O)N(C)CC(=O)NCc1ccccn1 | n | n | n | n | n | n
CCOc1ncccc1C(=O)Nc1ccc2c(C)cc(=O)oc2c1 | n | n | 22 | n | n | n
Cc1ccc(-c2nc3c4ccccc4ccn3c2Cc2ccsc2)cc1 | n | n | n | n | n | n
O=C(CN1CCCCC1)N1c2ccccc2CCc2ccccc21 | n | n | n | n | 76.6 | 49.3
O=C(OCCN1CCCCC1)C1(c2ccccc2)CCCC1 | n | n | n | n | 91.1 | 98.9
COCCNC(=O)/C(C#N)=C/c1c(N2CCCCCC2)nc2ccccn2c1=O | n | n | n | n | 98.7 | n
COc1ccc(N/C=C(\C#N)c2nc3ccccc3n2C)c(OC)c1 | n | n | n | n | 28 | n
CCc1ccccc1NC(=O)c1ccc(CN2CCC(Cc3ccccc3)CC2)cc1 | n | n | n | n | 35.6 | n
NNC(=O)c1oc2nc(-c3cccs3)cc(-c3ccco3)c2c1N | n | n | n | 26 | n | n
S=C1NC[C@H](Cc2ccccc2)N1CC1CCN(CCCCc2ccccc2)CC1 | n | n | n | n | 28 | n
COc1ccc(CN2CCNC(=O)C2CC(=O)NC2CCCCCCC2)cc1OC (centres undefined) | n | n | n | n | 36 | n
Cc1nn(Cc2c(Cl)cccc2Cl)c(C)c1NC(=O)CCCn1nc(C)c([N+](=O)[O-])c1C | n | n | n | n | n | n
O=C1N2CCCc3cccc(c32)C12Nc1ccccc1S2 (centres undefined) | n | n | n | n | n | n
COC(=O)CSc1nc(-c2ccccc2)nc2ccc(F)cc12 | n | n | n | n | n | n
O=C(O)C1C(c2ccccc2)C(C(=O)Oc2ccccc2)C1c1ccccc1 (centres undefined) | n | n | n | n | n | n
CC(C)Oc1ccc(S(=O)(=O)N2CCOCC2)cc1NC(=O)c1ccc(N2CCCC2=O)cc1 | n | n | n | n | n | 28.5
CC1(Cc2ccccc2OC(F)(F)F)C(=O)Nc2ccc(-c3ccsc3)cc21 (centres undefined) | n | n | n | n | n | n
Cc1ccc(CNC(=O)c2cc(C)nn2-c2ccccc2)cc1 | n | n | n | n | n | n
CC(=O)Oc1ccccc1/C=C/c1ccc2ccccc2[n+]1C | n | n | n | n | n | 32
OC1CCN(Cc2ccc(OCc3ccccc3)cc2)CC1 | n | n | n | n | n | n
COc1ccc(Br)cc1C(=O)NCc1cccnc1 | n | n | n | n | n | n
O=C(CN1C(=O)NC2(CCCC2)C1=O)Nc1ccc(F)cc1 | n | n | n | 38 | 42 | n
